Hits are enriched below; roughly 2.2% of the tested compounds scored in any of these assays.
EBI2 block – EBI2 receptor antagonists, beta-arrestin recruitment, primary screen, cell-based, luminescence, 7a,25-OHC stimulation, uHTS | hit rate 0.81% among 360,000 | 7a,25-OHC stimulated | G-protein coupled receptor 183 (Homo sapiens), P32249 | inhibition, % at 5 µM; in the data active = inhibition above about 38%;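 also: enzyme fragment complementation signal reports receptor beta-arrestin coupling in cells; 0% = agonist plus DMSO wells and 100% = wells without agonist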
APJ antag – antagonists of human apelin receptor APJ, primary screen, CHO-K1 cells, beta-arrestin complementation, luminescence; hit rate 0.32% among 330,000; inhibition, % at 20 µM; P35414;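 active = inhibition above about 40% at 20 µM, limit read from the data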;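 also: cells challenged with 10 nM apelin-13 agonist together with compound; plate controls were apelin-13 plus DMSO wells for no effect and DMSO wells lacking apelin-13 for full effect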
CCR6 antagonist – CCR6 receptor antagonists, primary screen, cell-based, CHO-K1, luminescence, beta-arrestin, uHTS; C-C chemokine receptor type 6 (Homo sapiens), P51684; CHO-K1 CCR6 PathHunter beta-arrestin, CCL20-stimulated; inhibition, % at 20 µM; hit rate 0.49% among 340,000;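 active = compounds whose inhibition of the agonist-driven luminescence signal at 20 µM reaches about 50%, limit read from the data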;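 also: cells stimulated with CCL20 at 14 nM final; plate controls were DMSO with CCL20 for no effect and DMSO without agonist for full effect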
m5-HT2A agonist – mouse Htr2a agonists via beta-arrestin recruitment, primary screen, cell-based, luminescence; hit rate 0.66% among 360,000; AID 624169, 2012; CHO-K1 mHTR2A beta-arrestin complementation; percent of 30 µM serotonin response; activation, % at 7.6 µM;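 active = activation above a run cutoff, the mean activation of all tested compounds plus 3 SD, cut at about 14% in these data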;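 also: 0% = plate median of compound wells and 100% = 30 µM serotonin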
Target sequence (P35363 whole entry, looked up): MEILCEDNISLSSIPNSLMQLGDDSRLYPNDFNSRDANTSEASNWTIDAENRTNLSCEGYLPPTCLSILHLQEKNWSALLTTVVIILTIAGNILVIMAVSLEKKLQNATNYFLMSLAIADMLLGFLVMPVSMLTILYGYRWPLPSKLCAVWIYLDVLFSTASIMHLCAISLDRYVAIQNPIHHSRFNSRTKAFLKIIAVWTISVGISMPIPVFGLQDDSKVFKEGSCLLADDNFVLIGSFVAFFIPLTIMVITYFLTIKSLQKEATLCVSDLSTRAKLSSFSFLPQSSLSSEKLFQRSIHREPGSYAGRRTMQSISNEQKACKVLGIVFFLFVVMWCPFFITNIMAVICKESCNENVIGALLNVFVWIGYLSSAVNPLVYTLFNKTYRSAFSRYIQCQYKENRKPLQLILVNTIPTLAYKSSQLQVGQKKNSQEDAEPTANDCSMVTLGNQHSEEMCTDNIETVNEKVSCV
CXCR6 inh – CXCR6 receptor inhibitors, primary screen, cell-based, beta-arrestin, luminescence, CHO-K1 PathHunter, 1536-well; C-X-C chemokine receptor type 6 (Homo sapiens), O00574; inhibition, % at 20 µM; hit rate 0.36% among 360,000; AID 602244, 2012; in the data active = inhibition above about 34%, passing the limit was not always enough;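 also: antagonist mode with CXCL16 agonist at 10 nM final; 0% = 10 nM CXCL16 with DMSO and 100% = unstimulated wells without agonist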
APJ ag – agonists of human apelin receptor APJ, primary screen, CHO-K1 cells, PathHunter beta-arrestin, luminescence; AID 2520, 2010; P35414; 0% DMSO wells, 100% apelin; activation, % at 20 µM; hit rate 0.11% among 330,000;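 active = activation more than six SD over the plate average, tested at 20 µM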;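 also: 0% = DMSO alone and 100% = apelin-13 at 10 nM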
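Material: engineered CHO-K1 APJ arrestin reporter cells; amount: 1000 CHO-K1 reporter cells seeded per well; incubation: compound stimulation 90 min at 25 °C, detection 60 min; signal: luminescent beta-gal fragment complementation, chemiluminescent substrate; read-out basis: APJ agonist activity; controls: DMSO-only wells as negative, 10 nM Apelin-13 as positive control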
EBI2 antag conf – EBI2 antagonist hit retest, beta-arrestin, confirmation, cell-based, single concentration, luminescence, 7a,25-OHC stimulation | hit rate 29% among 2,400 | inhibition, % at 5 µM | 7a,25-OHC antagonism | shares compounds with EBI2 block | AID 651997, 2013;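 active = inhibition of at least 50%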
EBI2 ag – EBI2 agonist activity of antagonist hits, confirmation, counter-screen for EBI2 antagonist project, cell-based, single concentration, agonist mode, luminescence; EBI2-expressing cells, 60 min; 0% vehicle, 100% 7α,25-dihydroxycholesterol control; AID 652000, 2013; 2,400 tested, under 10 active; shares compounds with EBI2 block; activation, % at 5 µM;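 active = activation of at least 50%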
bGal counter – E. coli beta-galactosidase enzyme inhibition, confirmation, counter-screen for EBI2 antagonist project, biochemical, luminescence, single concentration; shares compounds with EBI2 block; purified beta-galactosidase, luminescent Galacton Star, 15 min; inhibition, % at 5 µM; hit rate 1% among 2,400; AID 652176, 2013;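 active = replicate-average signal at least 3 plate SD below neutral wells, shown as high inhibition, flagging enzyme-inhibiting false positives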;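 also: 0% = DMSO wells with enzyme and 100% = wells lacking enzyme; higher means stronger loss of beta-gal luminescence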
* hit, by the source's call; . = no result shown; ! = a repeat was not active.

SMILES | EBI2 block | APJ antag | CCR6 antagonist | m5-HT2A agonist | CXCR6 inh | APJ ag | EBI2 antag conf | EBI2 ag | bGal counter
COC(=O)[C@@]12C[C@@H](CC(=O)NCC3CCCCC3)C(=O)N(Cc3cccc4ccccc34)C1=CCC(C)(C)C2 | 13 | . | . | -2 | . | . | . | . | .
CN(N)c1ccc2c(C(F)(F)F)cc(C(F)(F)F)nc2n1 | -3 | 13 | -1 | 0 | -2 | -2 | . | . | .
CC(C)[C@@H]1O[C@H](CCc2ccccc2)CC2=C1C(=O)OC(C)(C)O2 | 9 | . | . | 2 | 2 | . | . | . | .
CC(C)(C)c1ccc(/C=N/NC(=S)NCc2ccccc2)cc1 | 18 | -3 | 20 | 0 | 10 | -2 | . | . | .
Cc1ccc(-c2csc(C(O)c3ccc(F)c(F)c3)n2)cc1C (stereo not given) | 5 | . | . | -1 | -11 | . | . | . | .
CCCCNc1c(-c2ccc(OC)c(SC(C)CC)c2)nc2ccc(Cl)cn12 (stereo not given) | 21 | -14 | -4 | -2 | -7 | -1 | . | . | .
CC(C(=O)Nc1nc(-c2ccc(F)cc2)cs1)N1C(=O)C2CC=CCC2C1=O (stereo not given) | -7 | -13 | -8 | 11 | -5 | 1 | . | . | .
COc1ccc(CN(C)C(=O)Cc2c[nH]c3ccccc23)cc1 | 52* | 2 | 11 | 10 | -4 | -1 | 31 | 0 | -9
CCCn1c(=N)c(C(=O)NCC2CCCO2)cc2c(=O)n3cccc(C)c3nc21 (stereo not given) | -1 | 5 | 6 | -2 | 0 | -9 | . | . | .
CCOC(=O)c1c(Nc2ccccc2)sc(/C=C2\C=Nc3ccccc32)c1O | 53* | 10 | -6 | -2 | 6 | -2 | 41 | -1 | 7
CN1CCN(c2ccc(CNC(=O)C3Cc4c(-c5ccc(Cl)cc5)ccnc4O3)cc2)CC1 (stereo not given) | 3 | . | . | -5 | 6 | . | . | . | .
CCOc1ccc(NC(=O)c2cc3ccccc3cc2OC)cc1 | 54* | -23 | -2 | 12 | -4 | -1 | 37 | -2 | -11
COC1=CC(C)C2CC3OC(=O)CC4C(C)=C(OC)C(=O)C(C2(C)C1=O)C34C (stereo not given) | 2 | . | . | 4 | 2 | . | . | . | .
COc1cccc(CN2CCN(C(=O)c3ccc(-c4ccccc4)cc3)CC2)c1OC | 65* | 0 | 8 | 3 | -2 | -4 | 44 | 0 | 10
COc1cccc(C(=O)N2CCN(C(=O)COc3ccc4ccccc4c3)CC2)c1 | 95* | -7 | -3 | 0 | 1 | -4 | 78* | 1 | 8
CN(c1ccccc1C(=O)NCc1ccco1)S(C)(=O)=O | -1 | 11 | 9 | -4 | -1 | -1 | . | . | .
COc1ccc(S(=O)(=O)N2CCN(C(=O)c3cc(-c4ccc(C)cc4)n[nH]3)CC2)cc1 | 74* | -21 | 9 | 1 | 4 | -3 | 49 | 2 | 3
CC(OC(=O)C1=COCCO1)C(=O)NC1CCCCC1 (stereo not given) | -10 | . | . | 2 | 1 | . | . | . | .
N#CCC(=O)Nc1ccc(C(=O)Nc2cccc(S(=O)(=O)N3CCCC3)c2)cc1 | 2 | . | . | 4 | 2 | . | . | . | .
COc1ccc(C2=NN(C(=O)CSc3ncccn3)C(c3ccc(OC)cc3)C2)cc1 (stereo not given) | 4 | -9 | 20 | 7 | 1 | 1 | . | . | .
Nc1[nH]c(C(=O)c2ccccc2)c(-c2ccc(Cl)cc2Cl)c1C(=O)c1ccc(Cl)c(Cl)c1 | 1 | . | . | -1 | 11 | . | . | . | .
O=C(c1ccccc1)N1CCN(C(=O)c2ccc(OC(F)(F)F)cc2)CC1 | 53* | 1 | 0 | 1 | 1 | 0 | 28 | 2 | 11
COc1cc(C(=O)N2CCN(C(=O)COc3ccc4ccccc4c3)CC2)cc(OC)c1OC | 71* | 25 | 3 | 3 | -7 | -3 | 50* | 0 | 6
COc1ccc(N(CC(=O)NCCSc2ccccc2)S(=O)(=O)c2ccccc2)cc1 | 88* | -21 | 11 | 5 | 0 | -3 | 59* | 2 | 4
COc1ccc(C2=NN(C(=O)CSc3cn(C)c4ccccc34)C(c3ccc(OC)cc3)C2)cc1 (stereo not given) | 84* | 5 | 4 | -3 | 6 | -4 | 65* | -1 | -10
SMILES | EBI2 block | APJ antag | CCR6 antagonist | m5-HT2A agonist | CXCR6 inh | APJ ag | EBI2 antag conf | EBI2 ag | bGal counter
CC1=C(c2ccc(F)cc2)[N+](=O)C(C)(C)N1[O-] | -10 | -111 | -7 | 6 | -8 | 5 | . | . | .
CCCOc1ccc(Oc2nc(-c3ccncc3)nc3ccccc23)cc1 | 50* | -1 | 16 | -2 | 2 | -1 | -1 | -1 | -13
COc1ccc(-c2coc3c(C(=O)NCC4CC4)cccc23)c(C)c1 | -12 | . | . | 0 | -4 | . | . | . | .
COc1ccc(Cl)cc1-c1cc(C(=O)NCc2cccs2)[nH]n1 | 6 | . | . | -2 | 1 | . | . | . | .
CCc1nc2ccc(C(=O)NC(C)(C)C)cn2c1N(CC)Cc1cccc(Br)c1 | 16 | . | . | 1 | -1 | . | . | . | .
COc1ccc(C(=O)c2sc3nc(C)cc(-c4cccs4)c3c2N)cc1 | 33 | . | -9 | 0 | 5 | . | . | . | .
Cc1ccc(CNC(=O)C2CCN(S(=O)(=O)c3c(C)noc3/C=C/c3ccco3)CC2)cc1 | 65* | -2 | 16 | -8 | 11 | -4 | 49 | 2 | 2
COc1cccc(Oc2nc(-c3ccncc3)nc3ccccc23)c1 | 44* | -11 | 10 | 1 | 6 | 1 | 5 | 1 | 9
O=C(OCc1ccccc1)N1CCN(C(c2ccnc3ccccc23)c2nnnn2-c2ccc3c(c2)OCCO3)CC1 (stereo not given) | 60* | . | . | -3 | 18 | . | 27 | 3 | 9
COc1ccc(NC(=S)Nc2ccccc2)cc1 | 39*! | 12 | 7 | -2 | 3 | -2 | 9 | 3 | 7

Bioassay records deposited in PubChem by several laboratories.
